Results reported in publication PMC6210075 (ACS Omega, 2018).

Tests used:
rat FAAH = biological target: T1, rat FAAH (Rattus norvegicus, UniProt P97612); assay: FAAH fluorescent inhibition assay, rat brain microsomes; assay type: biochemical
T1 sequence (P97612 1-579): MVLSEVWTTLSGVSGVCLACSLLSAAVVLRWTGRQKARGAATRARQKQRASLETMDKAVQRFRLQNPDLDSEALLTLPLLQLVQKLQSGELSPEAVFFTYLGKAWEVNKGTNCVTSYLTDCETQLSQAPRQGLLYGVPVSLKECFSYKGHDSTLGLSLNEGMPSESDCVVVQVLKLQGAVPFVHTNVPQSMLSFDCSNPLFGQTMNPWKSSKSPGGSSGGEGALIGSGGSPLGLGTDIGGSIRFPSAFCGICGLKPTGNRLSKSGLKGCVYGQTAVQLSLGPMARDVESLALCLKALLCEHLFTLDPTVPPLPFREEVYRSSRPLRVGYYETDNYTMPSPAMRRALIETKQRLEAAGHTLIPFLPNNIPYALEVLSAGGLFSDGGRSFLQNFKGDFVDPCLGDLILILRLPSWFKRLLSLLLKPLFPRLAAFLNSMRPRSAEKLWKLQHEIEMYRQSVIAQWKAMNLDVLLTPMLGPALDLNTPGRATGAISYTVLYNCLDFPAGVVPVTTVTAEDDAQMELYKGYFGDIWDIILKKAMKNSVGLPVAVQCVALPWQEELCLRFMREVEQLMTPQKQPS
Summary of the method: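 Rat brain microsomes: tissue homogenized in 20 mM phosphate (pH 7.4, 5 mM EDTA), spun at 9000g for 20 min, then 100 000g for 1 h, and stored at −80 °C. OMP (100 μM final) in 0.1 M sodium phosphate pH 8, 0.1 mg/mL BSA, 2% DMSO, 37 °C. Fluorescence (ex 303/em 394 nm) read every 30 s for 10 min. No-enzyme background subtracted. IC50 from linear regression of log[I] vs % remaining activity; triplicates.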

FAAH = biological target: T2, FAAH (Mus musculus, UniProt O08914); assay type: in vivo; settings: mice, 1 mg/kg i.p. in DMSO, 4 h after dosing
T2 sequence (O08914 1-579): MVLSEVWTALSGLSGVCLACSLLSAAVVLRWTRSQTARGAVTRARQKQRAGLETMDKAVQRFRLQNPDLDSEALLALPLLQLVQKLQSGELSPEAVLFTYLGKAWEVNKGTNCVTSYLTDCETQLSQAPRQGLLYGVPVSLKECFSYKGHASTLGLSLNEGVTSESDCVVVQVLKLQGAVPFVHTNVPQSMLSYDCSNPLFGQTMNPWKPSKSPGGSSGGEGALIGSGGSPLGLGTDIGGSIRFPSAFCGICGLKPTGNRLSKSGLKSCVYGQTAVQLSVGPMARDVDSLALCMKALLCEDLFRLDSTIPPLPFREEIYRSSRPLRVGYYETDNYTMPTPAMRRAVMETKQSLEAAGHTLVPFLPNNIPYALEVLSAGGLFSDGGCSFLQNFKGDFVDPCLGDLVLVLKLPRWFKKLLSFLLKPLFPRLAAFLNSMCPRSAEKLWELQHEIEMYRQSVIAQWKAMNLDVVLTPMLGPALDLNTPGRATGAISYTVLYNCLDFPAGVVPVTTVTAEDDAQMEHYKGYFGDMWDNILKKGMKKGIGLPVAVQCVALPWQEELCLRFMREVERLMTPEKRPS
Summary of the method: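 Male Swiss Webster mice got test compound in 20 μL DMSO i.p. and were killed 4 h later. Tissue was homogenized about fivefold by weight in 20 mM phosphate, pH 7.4, 5 mM EDTA, then diluted 1000-fold (liver) or 100-fold (brain) in 100 mM phosphate, pH 8.0, 0.1% BSA. OMP (100 μM final) hydrolysis was read by fluorescence (303/394 nm) for 10 min, normalized to BCA protein, and expressed as % of vehicle.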

rat sEH = biological target: T3, rat sEH (Rattus norvegicus, UniProt P80299); assay: sEH fluorescent inhibition assay, recombinant rat sEH; assay type: biochemical
T3 sequence (P80299 1-554): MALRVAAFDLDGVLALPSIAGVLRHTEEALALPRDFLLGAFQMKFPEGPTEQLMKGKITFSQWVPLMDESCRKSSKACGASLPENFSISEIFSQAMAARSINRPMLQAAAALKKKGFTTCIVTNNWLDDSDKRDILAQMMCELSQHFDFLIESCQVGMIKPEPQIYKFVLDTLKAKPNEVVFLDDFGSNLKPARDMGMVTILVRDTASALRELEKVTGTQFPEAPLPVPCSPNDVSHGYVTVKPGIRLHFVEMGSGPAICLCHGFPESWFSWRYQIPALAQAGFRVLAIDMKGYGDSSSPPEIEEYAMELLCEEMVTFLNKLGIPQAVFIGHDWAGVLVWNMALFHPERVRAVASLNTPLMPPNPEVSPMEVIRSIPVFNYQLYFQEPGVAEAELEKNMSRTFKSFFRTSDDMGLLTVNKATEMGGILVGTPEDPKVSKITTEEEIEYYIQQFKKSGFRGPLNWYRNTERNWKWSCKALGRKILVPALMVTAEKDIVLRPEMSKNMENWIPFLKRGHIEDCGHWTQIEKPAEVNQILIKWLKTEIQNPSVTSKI

[1] = Cassette dosing pharmacokinetics in rats; assay type: in vivo; settings: male, Sprague-Dawley, rat, whole blood, po, 1 mg/kg
Summary of the method: (§1)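 Test compounds were given as a cassette cocktail at 1 mg/kg each, p.o. in PEG300, to groups of 4 rats or 4 mice. Blood was taken by tail vein at set intervals and group averages were used.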

[2] = Cassette dosing pharmacokinetics in mice; assay type: in vivo; settings: male, Swiss Webster, mouse, whole blood, po, 1 mg/kg
Summary of the method: as §1

[3] = FAAH IC50 (60 min pre-incubation), 60 min pre-incubation

Row | IC50 (rat FAAH; FAAH IC50 (5 min pre-incubation), 5 min pre-incubation) | IC50 (rat sEH) | AUC [1] | Cmax [1] | AUC [2] | Cmax [2] | SMILES | IC50 (rat FAAH; [3]) | residual brain FAAH activity, % of control (FAAH; brain) | residual liver FAAH activity, % of control (FAAH; liver)
1 |  |  |  |  |  |  | O=C(Nc1cccnc1)N1CCC(Cc2cccc(Oc3ccc(C(F)(F)F)cn3)c2)CC1 [PF-3845, reference compound] | 0.2 nM | 0.2 ± 0.1% | 22 ± 2%
2 | > 10000 nM | 240 nM | 0.6 µM·h | 58 nM | 0.41 µM·h | 37 nM | O=C(Nc1ccc(C(F)(F)F)cc1F)N1CCC(Cc2cccc(Oc3ccc(C(F)(F)F)cn3)c2)CC1 [compound 18] | 1100 nM |  | 
